High-throughput results as filed in PubChem BioAssay.
An excerpt weighted towards active compounds, which were near 3.1% of everything screened.
GPR7 antagonist = human neuropeptides B/W receptor 1 antagonism; P48145; GPR7-expressing cells, fluorescence antagonist assay; inhibition, % at 4.4 µM; hit rate 1.1% among 290,000; AID 1861; in the data active = inhibition above about 16%, passing the limit was not always enough;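 also: cells stimulated with the agonist NPW; 0% = agonist with vehicle and 100% = vehicle without agonist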
Target sequence (P48145 whole entry, looked up): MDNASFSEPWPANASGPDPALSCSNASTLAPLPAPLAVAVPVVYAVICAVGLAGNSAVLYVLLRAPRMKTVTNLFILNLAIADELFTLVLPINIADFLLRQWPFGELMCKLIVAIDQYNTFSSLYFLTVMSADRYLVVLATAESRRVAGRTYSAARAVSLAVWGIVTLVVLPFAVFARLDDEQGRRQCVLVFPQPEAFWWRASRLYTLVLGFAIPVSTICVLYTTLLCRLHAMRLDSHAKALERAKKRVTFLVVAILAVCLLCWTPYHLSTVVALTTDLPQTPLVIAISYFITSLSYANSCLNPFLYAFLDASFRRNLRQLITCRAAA
CHO parental Ca = counter-screen for OX1R antagonists: effect in parental CHO cells. parental CHO-K1, ATP-induced calcium, Fluo-8 fluorescence. AID 463079. hit rate 0.63% among 330,000. inhibition, % at 5.6 µM;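 active = inhibition above that plate's mean sample inhibition plus 3 SD, cut at about 26% in these data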;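 also: 0% = ATP-challenged DMSO wells and 100% = DMSO wells without ATP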
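Material: parental CHO cells / Compound: single nominal dose of 5.6 µM per compound / Signal: Fluo-8 fluorescence / Replicates: singlicate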
OX1R antag-1 = human HCRTR1 antagonism; O43613; CHO/OX1R cells, Fluo-8 calcium fluorescence, orexin A; inhibition, % at 5 µM; hit rate 0.43% among 330,000; AID 434989;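 active = inhibition above its plate's threshold, mean inhibition of all tested compounds on the plate plus 3 SD, cut at about 37% in these data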;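 also: 0% = orexin A challenge wells and 100% = SB-334867-A antagonist wells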
OX1R antag-2 = OX1R (human) antagonism. OX1R-expressing cells, FRET antagonist read-out. inhibition, % at 6.6 µM. hit rate 1.8% among 330,000. AID 485270; in the data active = inhibition mostly above about 38%, no sharp cut-off; inactive = mostly below about 40%;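 also: 0% = agonist challenge alone and 100% = reference antagonist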
GalR3 antagonist = human GalR3 antagonism; AID 651719; inhibition, % at 3 µM; HEK293 GalR3-CNG cAMP membrane potential fluorescence; galR3 body fused to GalR1 C-terminus; hit rate 0.44% among 360,000; O60755;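 active = inhibition above the screen-wide average plus 3 SD, cut at about 13% in these data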;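 also: forskolin and galanin both at EC90 stimulate the cells; cAMP rise reported by CNG channel membrane potential dye signal; 0% = forskolin plus galanin with DMSO and 100% = forskolin alone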
Target sequence (O60755 1-299 limits assumed): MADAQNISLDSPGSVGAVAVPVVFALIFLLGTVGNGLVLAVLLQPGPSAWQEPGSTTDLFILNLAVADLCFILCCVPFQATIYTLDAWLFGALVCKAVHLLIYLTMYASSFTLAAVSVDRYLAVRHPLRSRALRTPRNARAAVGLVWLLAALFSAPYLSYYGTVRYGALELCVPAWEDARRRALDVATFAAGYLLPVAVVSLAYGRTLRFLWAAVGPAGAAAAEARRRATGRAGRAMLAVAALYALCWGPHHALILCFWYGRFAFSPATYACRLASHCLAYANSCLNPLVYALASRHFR
* = called active by the depositor; . = not tested or not shown.

SMILES | GPR7 antagonist | CHO parental Ca | OX1R antag-1 | OX1R antag-2 | GalR3 antagonist
CC(Oc1ccc2ccc(=O)oc2c1)C(=O)NC(Cc1c[nH]c2ccc(O)cc12)C(=O)O (stereo not given) | -2 | -4 | -6 | 6 | -4
Cc1ccc(C(Nc2ccccc2)c2ccc3ccc(C)nc3c2O)c(C)c1 (stereo not given) | . | . | . | . | -8
CN(C(=S)Nc1ccc(Oc2ccccc2)cc1)C1CCCCC1 | -7 | 29* | -8 | 34 | -1
Cc1oc(-c2ccc(Cl)cc2)nc1CN1CCCC(C(=O)NCc2ccccn2)C1 (stereo not given) | -7 | -16 | -27 | 8 | -4
CC(C)CCCN1C(Nc2ccccc2)=NC[C@@H]1C | 9 | -10 | -16 | 28 | -3
Cc1ccc(S(=O)(=O)/N=C2/C=C(C3C(=O)CC(C)(C)CC3=O)C(=O)c3ccccc32)cc1 | 0 | -12 | -11 | 63* | -5
Cc1ccc(C(=O)N/C(=C\c2ccc(-c3cccc([N+](=O)[O-])c3)o2)C(=O)NC(C)(C)C)cc1 | -10 | -17 | 1 | 74* | 4
CC(=O)N(C)C1=C(N2CCOCC2)C(=O)c2ccccc2C1=O | -4 | -4 | 8 | 73* | .
CCC(=O)N1c2ccc(S(=O)(=O)N3CCN(CC)CC3)cc2CC1C (stereo not given) | -2 | 0 | -6 | 7 | 2
O=C1C=C(Nc2ccc(Cl)cc2)CC(c2ccccc2)C1 (stereo not given) | 9 | -7 | -10 | 16 | -11
COc1ccccc1Nc1cc2cc(Br)ccc2c(=O)[nH]1 | . | -18 | 2 | 46 | -2
CNC(=O)C12CCC(C)(c3nc4cc(C)c(C)cc4nc31)C2(C)C (stereo not given) | -3 | -16 | -3 | 23 | -4
O=C(CN1CCN(S(=O)(=O)c2ccccc2F)CC1)Nc1ccccc1C(=O)c1ccccc1 | -3 | -20 | -21 | 6 | -4
O=C(CCC(=O)Nc1nnc(C2CCCCC2)s1)Nc1ccc(F)cc1 | -8 | -23 | -40 | 18 | -3
CC(NC(=O)CN(c1cccc(C(F)(F)F)c1)S(=O)(=O)c1ccc(Cl)c([N+](=O)[O-])c1)c1ccccc1 (stereo not given) | 46* | 36* | 22 | 4 | -8
O=C(NC1CCCC1)c1cc(COc2ccc3ncccc3c2)on1 | 2 | 52* | 31 | 24 | .
CCc1cccc(Nc2cc(C)n(-c3cccc(CC)c3)c(=O)c2)c1 | . | . | . | . | -9
COc1cc(/C=C/c2nnc3c4ccccc4ncn23)cc(OC)c1OC | 15 | -3 | -3 | 65* | -5
Cc1cc(C)cc(NC(=O)c2cc(C)n(Cc3cccs3)c2C)c1 | -14 | 59* | 10 | 17 | -4
COc1cc(N2CCCC2)c(OC)cc1/C=C(/C#N)c1cccc(F)c1 | -3 | 51* | 46* | 15 | .
COc1cc(Nc2ccc(C)cc2)c([N+](=O)[O-])nc1[N+](=O)[O-] | 5 | -2 | -8 | 54 | 1
COC(CNC(=O)c1ccc2nc3ccccc3c(=O)n2c1)OC | 1 | -9 | -14 | 38* | -13
N#Cc1c(-c2ccc([N+](=O)[O-])cc2)nc2n(c1=O)CCS2 | -4 | -3 | -5 | 65* | -2
O=C1CCCc2ccc3ccccc3c21 | . | . | . | . | -5
CN(C)c1cccc2c1C(=O)c1ccccc1C2=O | -6 | -13 | -13 | 46* | -4
SMILES | GPR7 antagonist | CHO parental Ca | OX1R antag-1 | OX1R antag-2 | GalR3 antagonist
C=CCc1ccc(O)c(-c2cc(CC=C)ccc2O)c1 | -14 | 40* | 47* | 3 | -8
Nc1c(C(=O)c2cccs2)oc2ccccc12 | -11 | -8 | 6 | 68* | -8
O=C(Nc1ccccc1)c1ccc2c(c1)CCN2S(=O)(=O)c1ccccc1 | -2 | -5 | -10 | 7 | 0
Cc1ccc2c(CN(C)Cc3cccc(Cl)c3)cc(=O)oc2c1C | 8 | -9 | -12 | 1 | -12
O=C(Nc1ccnn1C1CCN(Cc2ccn[nH]2)CC1)c1ccccc1 | -15 | 1 | -10 | 1 | -2
C=CS(=O)(=O)c1ccc(Oc2ccc(S(=O)(=O)C=C)cc2)cc1 | 35* | 3 | 5 | 21 | -3
Nc1cc(-c2ccc(Cl)cc2)nn1S(=O)(=O)c1ccccc1 | -11 | 48* | -13 | 25 | 3
O=C(Nc1ccccc1)c1ccc(Nc2c([N+](=O)[O-])cc([N+](=O)[O-])c3ccccc23)cc1 | -14 | 7 | 10 | 10 | -3
CN(CC(=O)Nc1ccccc1Br)C(=O)CCSc1ccc(F)cc1 | . | -25 | -20 | 18 | -1
O=C(O)c1cc2nccc(-c3ccco3)n2n1 | -14 | 1 | 2 | 64 | -6
O=c1[nH]nc(Cc2ccc(-c3cccc(Cl)c3)o2)c2ccccc12 | -14 | 38 | 55* | 71* | 0
Cc1ccc(NS(=O)(=O)c2ccc(C(=O)N3CCCC(C(F)(F)F)C3)cc2)cc1 (stereo not given) | . | 31 | 45* | 8 | -6
Cc1cc(C)cc(NC(=O)CCn2c(=O)c3cccn3c3ccccc32)c1 | -1 | -12 | 13 | 41* | -10
CCCCCCCNC(=O)CC(NS(=O)(=O)c1ccc(NC(C)=O)cc1)C(C)C (stereo not given) | -2 | -11 | -14 | 11 | -10
CCCN(CCC)C(=O)c1ccc2c(c1)S(=O)(=O)c1ccccc1C2=O | -12 | -11 | -21 | 46 | -2
Cc1[nH]cnc1C(=O)N/N=C/c1ccc([N+](=O)[O-])s1 | -4 | 4 | -14 | 71* | -11
Cc1ccc(-n2nc(C(=O)NN)c(C)c(C#N)c2=O)cc1Cl | 6 | -17 | -25 | 34 | -5
CN(C)S(=O)(=O)c1cccc(NC(=O)CN2C(=O)NC3(CCc4ccccc4C3)C2=O)c1 (stereo not given) | 0 | -1 | -17 | 8 | -7
COc1cccc(OCC(=O)Nc2ccncc2)c1 | 5 | -1 | 0 | 11 | -11
CC(=O)Nc1cccc(OCc2c(F)cccc2Cl)c1 | -14 | -13 | -13 | 32 | -2
N#Cc1nc(Cc2ccccc2)oc1N1CCC(Cc2ccccc2)CC1 | 4 | 14 | -8 | 15 | -1
O=C(CSc1ccc([N+](=O)[O-])cc1)c1ccccc1 | . | . | . | . | -7
CCCCCCCCN1C(=O)[C@@H](CC(=O)NCc2cccc3ccccc23)C[C@@]2(C(=O)OC)C1=C[C@H](C(C)(C)C)O[C@@H]2C | . | . | . | . | -7
CN(CC(=O)Nc1cccc(F)c1)CC(=O)Nc1cccc(S(=O)(=O)N(C)c2ccccc2)c1 | . | . | . | . | -3
Cc1ccc2nc3nc(NCC4CCCO4)c(C(=O)NC4CCCCC4)cc3c(=O)n2c1 (stereo not given) | 7 | 6 | -13 | 25 | .
O=C(COC(=O)CNC(=O)c1ccc(Cl)c([N+](=O)[O-])c1)NC(=O)c1ccccc1 | -7 | -2 | -8 | 51* | -4
